Reference: ChEMBL document CHEMBL1135898, “Synthesis and antimycobacterial activity of 6-arylpurines: the requirements for the N-9 substituent in active antimycobacterial purines” (J Med Chem, 2002)
Values after ≈ are worked out from the molar mass of the structure shown.

Experiments:
Format in all cases: functional
[1] = test system: Mycobacterium tuberculosis; assay: Minimum Inhibitory Concentration against drug-resistant strain resistant to Isoniazid
Method in brief: (§1)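 MICs by microplate alamar blue assay against M. tuberculosis strains resistant to isoniazid (ATCC 35822), rifampin (ATCC 35838), ethambutol, kanamycin or ciprofloxacin, drug-sensitive strain Erdman, and M. avium (ATCC 25291). MIC = minimum concentration giving 90% growth inhibition.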

[2] = test system: Mycobacterium tuberculosis; assay: Minimum Inhibitory Concentration against drug-resistant strain resistant to Ciprofloxacin; method in brief: as §1
[3] = test system: Mycobacterium tuberculosis; assay: Minimum Inhibitory Concentration against drug-resistant strain resistant to Rifampin; method in brief: as §1
[4] = test system: Mycobacterium tuberculosis; assay: Minimum Inhibitory Concentration against drug-resistant strain resistant to Ethambutol; method in brief: as §1

Clc1nc(-c2ccco2)c2ncn(Cc3ccccc3)c2n1
MIC [1]: 3.13 µg/mL (≈ 10.1 µM)
MIC [2]: < 0.39 µg/mL
MIC [3]: 1.56 µg/mL (≈ 5.02 µM)
MIC [4]: < 0.39 µg/mL
